Among the data in the RNAGym collection of RNA variant scans (doi:10.1126/science.aae0568) are yeast fitness values, retold here.

To fix the notation:
B1: tRNA (parent)
chain: GUUCCGUUGGCGUAAUGGUAACGCGUCUCCCUCCUAAGGAGAAGACUGCGGGUUCGAGUCCCGUACGGAACG

This sample holds only a part of the variants without activity.

In the data set the parent is B1. Briefly: yeast fitness relative to wild type (ratio to wild type); higher = fitter; tRNA-Arg(CCU), competitive growth, 37 C, YPD. In a few lines:
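Gene amplicons from the start population and from each of six end populations were read by 100-nucleotide paired-end sequencing. Those end populations came from pooled Saccharomyces cerevisiae strains carrying tRNA-Arg(CCU) gene variants at the native locus, competed in YPD at 37°C for 24 hours. Fitness relative to wild type was worked out from changes in genotype frequencies. Genotypes needed ≥ 100 starting reads, and estimates < 0.5 were set to 0.5.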
GUUCUGUUGGCGUAAUGGUAACGCGUCUCCCUCCUAAGGAGAAGACUCCGGGUUCGAGUCCCGUACGGAACG [C5U G48C]: the yeast fitness stood at 0.853. For the variant GUUCUGAUGGCGUAAUGGUAACGCGUCUCCCUUCUAAGGAGCAGACUGCGGGUUCGAGUCCCGCACGGAGCG [C5U U7A C33U A42C U64C A70G], the yeast fitness is at most 0.5.

As for GUUCUGAUGGCGUAAUGGUAACGCGUCUCCCUACUAAGGAGAAGCCUGCGGGUUCGAGUCCCGUACGGAACG [C5U U7A C33A A45C], the yeast fitness was determined as 0.573.

Take GUUCUGUUGGCGUAAUGGUAACGCGUCUCCCUCCUAAGGAGAAGACUGCGGGUUCGAGUCCCAUACGGAACG [C5U G63A]: the yeast fitness worked out at 0.828. GUUCUGUUGGCGUAAUGGUAACGCGUCUCCCUCCUAAGGAGAAGACUGCGGGUUCGAGUCCCCUACGGAACG [C5U G63C]: the yeast fitness amounted to 0.664.

With GUUCUGUUGGCGUAAUGGUAACGCGUCUCCCUCCUAAGGAGAACACUGCGGGUUCGAGUCCCGUACGGAACG [C5U G44C], the yeast fitness worked out at 1.01. Consider GUUCUGCUGGCGUAAUGGUAACGCGUCUCCCUCCUAAGGAGAAGACUGCGGCUUCGUGUCCUGUAGGGAACG [C5U U7C G52C A57U C62U C66G], for which the yeast fitness was at most 0.5. On to GUUCUGUAGGCGUAAUGGUAACGCGUCUCCCUCCUAAGGAGAAGACUGCGGGUUCGUGUCCCGUACGGAACG [C5U U8A A57U], for which the yeast fitness is at most 0.5. For the variant GUUCUGUAGGCGUAAUGGUAACGCGUCUCCCUCCUAAGGAGAAGACUGCGGGUUCGAGUCCCGUACGGACCG [C5U U8A A70C], the yeast fitness turned out to be 0.583.

As for GUUCUGAUGGCGUAAUGGUAACGCGUCUCCCUCCUUAGGAGAAGACUGCGGGUUCGAGUCCCGUACGGAACG [C5U U7A A36U], the yeast fitness is at most 0.5. Regarding GUUCUGUUGGCGUAAUGGUAACGCGUCUCCCUCCUAAGGAGAAGACUGCGCGCUCGAGUCCCGUACGGGACG [C5U G51C U53C A69G], the yeast fitness was at most 0.5. On to GUUCUGAUGGCGUAAUGGUAACGCGUCACCCUCCUAAGGAGAAGACUGCGGGUUCGAGUCCCGUACGGAACG [C5U U7A U28A], for which the yeast fitness was 0.573. Under GUUCUGAUGGCGUAAUGGUAACGCGUCUCACUCCUAAGGAGAAGACUGCGGGUUCCAGUCCCGUAGGGAACG [C5U U7A C30A G56C C66G] stands at most 0.5; under GUUCUGUUGGCGUAAUGGUAACGCGUCUCCCUCCUAAGGAGAAGACUACAGGUUUGAGUCCCGUCCGGAACG [C5U G48A G50A C55U A65C], at most 0.5. In the case of GUUCUGUUGGCGUAAUGGUAACGCGUCUCCCUCCUAAGGAGAACACUGCGGGUCCGAGUCCCGUACGGAACG [C5U G44C U54C], the yeast fitness was 0.637. Take GUUCUGUAGGUGUAAUGGUAACGCGUCUCCCUCCGAAGGAGAUGAGUGCGGGCUCGAGUCCCGUACGGCACG [C5U U8A C11U U35G A43U C46G U53C A69C]: the yeast fitness is at most 0.5. Then GUUCUGGUGGCGUAAUGGUAACGCCUCUCCCUCCUAAGAAGAAGACUGCGGGUUCGAGUCCCGUAUGGAACG [C5U U7G G25C G39A C66U], with at most 0.5.

As for GUUCUGUUGGCGUAAUGGUAACGCGUCUCCCUCCUAAGGAGAAGACUGCGAGUUCGUGUCCCGUACGGAACG [C5U G51A A57U], the yeast fitness is at most 0.5. Regarding GUUCUGCUGGCGUAAUGGUAACGCGUCUCCCUCCUAAGGUGAAGACUGCGGGUUCGAGUCCCCUACGGAACG [C5U U7C A40U G63C], the yeast fitness was at most 0.5. For the variant GUUCUGUUGGCGUAAUGGUAACGCGUCUCCCUCCUAAGGAGAAGACUGCCCGUUCCAGUCCCGUACGGUACG [C5U G50C G51C G56C A69U], the yeast fitness was at most 0.5. As to GUUCUGGUGGCGUCAUGGUAACGCGUCUGCCUCCUAAGGAGAAGACUGCGGGUUCGAGUCCCGUACGGAACG [C5U U7G A14C C29G], the yeast fitness was at most 0.5. For GUUCUGCUGGCGUAAUGGUAACGCGUCUCACUCCUAAGGAGCAGACUGCGGGUUCGAGUCCCGUUCGGUACG [C5U U7C C30A A42C A65U A69U], the yeast fitness is at most 0.5.

Regarding GUUCUGCUGGCGUAAUGGUAACGCGUCUCGCUCCUAAGGAGCAGACUGCGGAUUUGAGUCCCGUAUGGAACG [C5U U7C C30G A42C G52A C55U C66U], the yeast fitness was at most 0.5. Regarding GUUCUGUUGGCGUAAUGGUAACGCGUCUCCCUCCUAAGGAGAAGACUGCGAGUUCGAGUCCCGUCCGGAACG [C5U G51A A65C], the yeast fitness is at most 0.5.

Turning to GUUCUGUUGGCGUAAUGGUAACGCGUCUCCCUCCUAAGGAGAAGACUGCGGGUUCGAGUCCCGUACCGAACG [C5U G67C], the yeast fitness amounted to 0.913.

As for GUUCUGUUGGCGUAAUGGUAACGCGUCUCCCUCCUAAGGAGAAGACUGCGGGUUCGAGUCCCGUACUGAACG [C5U G67U], the yeast fitness worked out at 0.735. For GUUCUGUUGGCGUAAUGGUAACGCGUCUCCCUCCUAAGGAGAAGACUGCGGGUUCGAGUCCCGUACAGAACG [C5U G67A], the yeast fitness was 0.923. Under GUUCUGUAGGCGUAAUGGUAACGCGUCUCCCUCCUAAGGAGAAGACUGCGGGUUCGAGUCCCGUACGGCACG [C5U U8A A69C] stands at most 0.5.

Take GUUCUGUUGGCGUAAUGGUAACGCGUCUCCCUCCUAAGGAGAAGACUGCGGAUUCGAGUCCCGUGCGGAACG [C5U G52A A65G]: the yeast fitness was found to be 0.598.

As for GUUCUGUUGGCGUAAUGGUAACGCGUCUCCCUCCUAAGGAGAAGACUGCGGAUUCGAGUCCCGUUCGGAACG [C5U G52A A65U], the yeast fitness is at most 0.5. For GUUCUGAUGGCGUAAUGGUAACGCGUCACCCUCCUAAGGAGAAGACUGUGGGUUCGAGUCCCGUACGGAACG [C5U U7A U28A C49U], the yeast fitness is at most 0.5.

Regarding GUUCUGAUGGCGUAAUGGUAACGCGUCUCCCUCCUAAGGAGAAGACUGCGGGUUCGAGUCCCGUACGGAACG [C5U U7A], the yeast fitness is 0.772.

On to GUUCUGGUGGCGUAAUGGUAACGCGUCUCCCUCCUAAGGAGAAGACUGCGGGUUCGAGUCCCGUACGGAACG [C5U U7G], for which the yeast fitness came out at 0.894. For the variant GUUCUGCUGGCGUAAUGGUAACGCGUCUCCCUCCUAAGGAGAAGACUGCGGGUUCGAGUCCCGUACGGAACG [C5U U7C], the yeast fitness worked out at 0.92.

With GUUCUGUUGGCGUAAUGGUAACGCGUCUCCCUCCUAAGGAGAAGACUGCGGGUUCAAGUCCCGUGUGGAACG [C5U G56A A65G C66U], the yeast fitness was 0.671.

Take GUUCUGUUGGCGUAAUGGUAACGCGUCUCCCUCCUAAGGAGAACACCGCGGGUUCGAGUCCCGUACGGAACG [C5U G44C U47C]: the yeast fitness was determined as 0.807. In the case of GUUCUGCUGGCGUAAUGGUAACGCGUCUCGCUCCUAAGGAGCAGACUGCGGGUUCGAGUCCCGUACGGAACG [C5U U7C C30G A42C], the yeast fitness came out at 0.565.
